Here are results for one molecule from ChEMBL document CHEMBL3352378, “Novel carbazole inhibits phospho-STAT3 through induction of protein-tyrosine phosphatase PTPN6” (J Med Chem, 2014).

Activity calls are given as the source filed them. The rule behind the calls is not given here.

The target in assay [1] is Tyrosine-protein phosphatase non-receptor type 6 (Homo sapiens) (UniProt P29350). In words: Induction of PTPN6 in human Hs578T cells assessed as inhibition of STAT3 phosphorylation at 3 uM after 16 hrs by Western blotting analysis in presence of pervanadate. The assay is classed as cell-based. The conditions noted are these: Hs-578T. A digest of the protocol: (§1)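 HS578T and SUM149PT cells treated for 16 h without or with increasing pervanadate as a phosphatase inhibitor; JAK1/2 inhibitor CP690550 run in parallel. Lysates immunoblotted for phospho-STAT3 (Y705), with β-actin as loading control.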
For orientation: A western blot detects proteins with antibodies after separation by electrophoresis.

Assay [2] has the same target. In words: Induction of PTPN6 in human SUM149PT cells assessed as inhibition of STAT3 phosphorylation at 3 uM after 16 hrs by Western blotting analysis in presence of pervanadate. It is filed as cell-based. A digest of the protocol:
as §1

Tyrosine-protein phosphatase non-receptor type 6 (Homo sapiens), sequence (P29350 whole entry): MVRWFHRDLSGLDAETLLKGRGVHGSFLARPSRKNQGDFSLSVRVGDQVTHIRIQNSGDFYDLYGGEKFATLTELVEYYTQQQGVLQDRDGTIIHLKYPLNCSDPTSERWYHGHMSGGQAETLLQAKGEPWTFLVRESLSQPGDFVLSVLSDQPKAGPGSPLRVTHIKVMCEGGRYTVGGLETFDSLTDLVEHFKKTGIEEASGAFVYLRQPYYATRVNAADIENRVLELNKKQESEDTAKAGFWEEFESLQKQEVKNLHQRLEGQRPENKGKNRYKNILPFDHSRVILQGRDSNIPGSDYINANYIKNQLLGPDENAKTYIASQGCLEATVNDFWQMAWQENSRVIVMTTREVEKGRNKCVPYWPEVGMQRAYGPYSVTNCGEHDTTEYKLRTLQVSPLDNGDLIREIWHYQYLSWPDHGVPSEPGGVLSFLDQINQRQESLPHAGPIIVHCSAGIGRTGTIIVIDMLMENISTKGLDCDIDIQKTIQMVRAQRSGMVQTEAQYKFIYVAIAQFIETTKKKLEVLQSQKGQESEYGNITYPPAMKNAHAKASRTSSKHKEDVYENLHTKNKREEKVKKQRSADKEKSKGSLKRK

As to `C[C@@H]1CCN(C(=O)CC#N)C[C@@H]1N(C)c1ncnc2[nH]ccc12`, the inhibition entry in assay [1] and in assay [2] was “Active” each time.
